Published values gathered from unrelated publications.
Compare with care: the assays were run in different laboratories.
Target: Death-associated protein kinase 2 (DAPK2, Homo sapiens, UniProt Q9UIK4)

COc1ncc2cc3ccccc3nc2c1C#N
remaining binding (cell-free assay, competition with immobilised ligand; 5 µM): 97%

COc1cnc(Nc2cccc(S(N)(=O)=O)c2)nc1N1CCN(c2ccccc2)C(=O)C1
remaining binding (binding, competition with immobilised ligand; 1 µM): 100%

C[C@H](NC(=O)c1cnc2n1[C@](C)(Cc1ccc(C#N)cc1)C(=O)N2c1cc(Cl)c(F)c(Cl)c1)C(=O)NC1(c2ccccn2)CC1
remaining binding (cell-free assay, competition with immobilised ligand; 1 µM): 100%

CN(C)c1ncc(F)c(-c2cnn3ncccc23)n1
remaining binding (binding; 1 µM): 69%

Cc1c(NC(=O)c2cc(C(N)=O)nc3cc(F)ccc23)c(C(F)(F)F)nn1Cc1ccc(C#N)cc1
remaining binding (cell-free assay, competition with immobilised ligand; 1 µM): 99%

Cc1cnc(Nc2ccc(C(=O)N3CCC(N4CCCC4)CC3)cc2)nc1-c1cc2ccccc2s1
remaining binding (binding, competition with immobilised ligand; 1 µM): 8.9%

CN(c1nccc(-c2cnn3ncccc23)n1)C1CC1
remaining binding (binding; 1 µM): 76%

c1cncc(-c2cccc(Nc3nccc(NC4CCCCC4)n3)c2)c1
remaining binding (binding, competition with immobilised ligand; 10 µM): 84%

O=C(NCC1CCOCC1)c1n[nH]cc1NC(=O)c1c(F)cccc1F
remaining binding (binding, competition with immobilised ligand; 1 µM): 95%

C[C@@H]1CCN(c2nccc(-c3cnn4ncccc34)n2)C1
remaining binding (binding; 1 µM): 85%

COc1cccc(CNC(=O)c2nc3scc(COCc4ccc(C(=O)O)cc4)c3c(=O)[nH]2)c1
remaining binding (cell-free assay, competition with immobilised ligand; 1 µM): 83.1%

CC1CCCN1c1nccc(-c2cnn3ncccc23)n1 (stereo not shown)
remaining binding (binding; 1 µM): 86%

Nc1c(C(=O)NCc2ccc(C(=O)NCCCC3CCCCC3)cc2)cnn1-c1ccccc1
remaining binding (cell-free assay, competition with immobilised ligand; 0.1 µM): 100%

COc1ccnn2ncc(-c3ccnc(N(C)C)n3)c12
remaining binding (binding; 1 µM): 91%

CS(=O)(=O)N1CCCC(NC(=O)[C@H](CCC2CCCCC2)NC(=O)c2ccc(CNc3ncnc4c3nnn4-c3ccccc3)cc2)C1 (stereo partly shown)
remaining binding (cell-free assay, competition with immobilised ligand; 0.1 µM): 90%

CN(CCCC(F)(F)F)c1nccc(-c2cnn3ncccc23)n1
remaining binding (binding; 1 µM): 97%

Cc1noc([C@H]2C[C@@H](c3ccc(C(F)(F)F)cc3)CN(C(=O)N3CCS(=O)(=O)C3)C2)n1
remaining binding (cell-free assay, competition with immobilised ligand; 1 µM): 100%

O=C(NCCCN1CCOCC1)c1ccc(Nc2nccc(-c3cc4ccccc4s3)n2)cc1
remaining binding (binding, competition with immobilised ligand; 1 µM): 18%

CNC(=O)[C@@H]1CC[C@@H](n2c(-c3ccc4cnccc4c3)nc3ccc(C(=O)NCc4cccc(C(N)=O)c4)cc32)C1
remaining binding (binding, competition with immobilised ligand; 1 µM): 100%

O=C(c1ccc(Nc2ncc(Cl)c(-c3cc4ccccc4s3)n2)cc1)N1CCC(N2CCCC2)CC1
remaining binding (binding, competition with immobilised ligand; 1 µM): 20%

CN(C)C(=O)Cn1cc(-c2nc(C3(c4ccc(-c5cnc(N)nc5)cc4)CC3)no2)cn1
remaining binding (cell-free assay, competition with immobilised ligand; 1 µM): 86%

C[C@@H](c1ccc(-n2cnc3c(N)ncnc32)cc1)N1CCc2nn(C)c(Cc3ccccc3)c2C1=O
remaining binding (binding, competition with immobilised ligand; 0.1 µM): 100%
